Values joined by “and” are separate entries in the source; they are usually repeats but may differ in a detail not shown here. Equal entries are not always repeated. Where two headings read alike, the source gives them in different places.
T1: α/β1 20S proteasome complex (Salinispora tropica, UniProt A4X744)
T1 sequence (A4X744 54-279): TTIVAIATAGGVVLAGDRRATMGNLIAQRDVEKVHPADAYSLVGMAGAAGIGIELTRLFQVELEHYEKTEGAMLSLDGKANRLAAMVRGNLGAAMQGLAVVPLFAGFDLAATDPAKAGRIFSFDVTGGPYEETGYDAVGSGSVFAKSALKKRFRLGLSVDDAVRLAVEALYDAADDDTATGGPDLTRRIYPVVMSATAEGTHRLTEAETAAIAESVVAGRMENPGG
T1 sequence (A4X745 1-260 partner): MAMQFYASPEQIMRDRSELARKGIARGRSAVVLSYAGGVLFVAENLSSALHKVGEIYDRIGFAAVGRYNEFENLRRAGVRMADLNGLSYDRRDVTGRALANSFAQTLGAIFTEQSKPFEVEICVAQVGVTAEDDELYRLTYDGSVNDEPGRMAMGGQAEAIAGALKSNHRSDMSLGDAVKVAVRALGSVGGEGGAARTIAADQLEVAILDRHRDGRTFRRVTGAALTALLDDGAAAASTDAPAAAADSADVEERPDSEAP

T2: α/SalI 20S proteasome complex (Salinispora tropica, UniProt A4X3P0)
T2 sequence (A4X3P0 49-282): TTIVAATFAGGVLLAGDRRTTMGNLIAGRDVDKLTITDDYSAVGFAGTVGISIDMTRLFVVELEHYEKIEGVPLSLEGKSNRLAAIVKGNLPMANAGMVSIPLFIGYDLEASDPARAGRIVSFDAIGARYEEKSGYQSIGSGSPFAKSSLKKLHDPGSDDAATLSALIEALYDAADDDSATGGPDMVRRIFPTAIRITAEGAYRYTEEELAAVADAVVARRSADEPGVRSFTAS
T2 sequence (A4X745 1-260 partner): T1 sequence (A4X745 1-260 partner)

T3: α/β1 M45F proteasome complex (Salinispora tropica, UniProt A4X744, M98F)
T3 sequence (A4X744 54-279 M98F): T1 sequence (A4X744 54-279)
T3 sequence (A4X745 1-260 partner): T1 sequence (A4X745 1-260 partner)

T4: α/β1 A49V proteasome complex (Salinispora tropica, UniProt A4X744, A102V)
T4 sequence (A4X744 54-279 A102V): T1 sequence (A4X744 54-279)
T4 sequence (A4X745 1-260 partner): T1 sequence (A4X745 1-260 partner)

T5: α/β1 M45F/A49V proteasome complex (Salinispora tropica, UniProt A4X744, A102V/M98F)
T5 sequence (A4X744 54-279 M98F/A102V): T1 sequence (A4X744 54-279)
T5 sequence (A4X745 1-260 partner): T1 sequence (A4X745 1-260 partner)

T6: α/SalI F45M proteasome complex (Salinispora tropica, UniProt A4X3P0, F93M)
T6 sequence (A4X3P0 49-282 F93M): T2 sequence (A4X3P0 49-282)
T6 sequence (A4X745 1-260 partner): T1 sequence (A4X745 1-260 partner)

B1: SalI, proteasome β-subunit of the salinosporamide biosynthetic gene cluster (Strop_1015) (natural protein, Salinispora tropica CNB-440, UniProt A4X3P0 49-282, looked up)
chain: T2 sequence (A4X3P0 49-282)
B2: Salinispora tropica CNB-440 20S proteasome α-subunit (Strop_2245) (natural protein, UniProt A4X745 1-260, looked up)
chain: T1 sequence (A4X745 1-260 partner)
B3: Salinispora tropica CNB-440 20S proteasome β-subunit β1 (Strop_2244) (natural protein, UniProt A4X744 54-279, looked up)
chain: T1 sequence (A4X744 54-279)

Experiments:
[1] = target: T1, α/β1 20S proteasome complex; test: Proteasome inhibition; assay type: biochemical
[2] = target: T2, α/SalI 20S proteasome complex; test: Proteasome inhibition; assay type: biochemical; conditions: for fold increase in IC50 with the α/SalI complex in comparison to the α/β1 complex (resistance): α/SalI versus α/β1
[3] = target: T3, α/β1 M45F proteasome complex; test: Proteasome inhibition; assay type: biochemical
[4] = target: T4, α/β1 A49V proteasome complex; test: Proteasome inhibition; assay type: biochemical
[5] = target: T5, α/β1 M45F/A49V proteasome complex; test: Proteasome inhibition; assay type: biochemical
[6] = target: T6, α/SalI F45M proteasome complex; test: Proteasome inhibition; assay type: biochemical
[7] = target: T1, α/β1 20S proteasome complex; test: Time-dependence of inhibition, α/β1; assay type: biochemical; conditions: 0.5–100 μM inhibitor, Z-VKM-amc, 3.5 h, 30 °C
How it was run: (§1)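 Purified S. tropica α/β1 or α/SalI complex (His6-α, E. coli-expressed) in 50 mM Tris-HCl pH 8.0. Test compound (0.5–100 μM final) and 40 μM Z-VKM-amc were pre-warmed to 30 °C. Pre-warmed enzyme was added to 20 μg ml−1 (27 nM) final. Fluorescence (ex 355/em 460 nm) was read every minute for 3.5 h at a constant 30 °C.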

[8] = target: T2, α/SalI 20S proteasome complex; test: Time-dependence of inhibition, α/SalI; assay type: biochemical; conditions: 0.5–100 μM inhibitor, Z-VKM-amc, 3.5 h, 30 °C
How it was run: as §1

[9] = target: T1, α/β1 20S proteasome complex; test: Irreversibility of inhibition; assay type: biochemical; conditions: 250 μM inhibitor for 1.5 h at 30 °C, Z-VKM-amc
How it was run: (§2)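 Recombinant S. tropica proteasome (His6-tagged α coexpressed with untagged β1 or SalI in E. coli BL21(DE3); Ni-NTA then size-exclusion purified). Enzyme at 20 μg ml−1 in 50 mM Tris-HCl pH 8.0 was held with 250 μM test compound or matching DMSO, 1.5 h, 30 °C. It was buffer-exchanged three times on 30 kDa cutoff filters, then added to 40 μM Z-VKM-amc. Fluorescence (ex 355/em 460 nm) was read every minute for 3 h at 30 °C.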

[10] = target: T2, α/SalI 20S proteasome complex; test: Irreversibility of inhibition; assay type: biochemical; conditions: 250 μM inhibitor for 1.5 h at 30 °C, Z-VKM-amc
How it was run: as §2

[11] = target: the molecule itself; test: native gel or EMSA
[12] = IC50, α/SalI complex, substrate Z-VKM-amc 40 μM, mean ± SD, N = 3

| Molecule | IC50 [1] [µM] | IC50 [2] [µM] | IC50 [2, 12] [µM] | fold increase in IC50 with the α/SalI complex in comparison to the α/β1 complex (resistance) [2] | binding result [11] | also measured |
| --- | --- | --- | --- | --- | --- | --- |
| C[C@@]12OC(=O)[C@]1([C@@H](O)C1CCC1)NC(=O)[C@@H]2CCCl [Salinosporamide X3, salinosporamide X3] | > 250 | > 250 |  |  |  |  |
| CC(C)[C@H](O)[C@@]12NC(=O)[C@H](CCCl)[C@]1(C)OC2=O [Antiprotealide, antiprotealide] | 104 ± 7.2 | > 250 |  |  |  |  |
| C[C@@]12OC(=O)[C@]1([C@@H](O)[C@@H]1C=CCCC1)NC(=O)[C@@H]2CCCl [Salinosporamide A, salinosporamide A] |  |  | 36.8 ± 2.4 | 16–30 fold and 30 fold |  | IC50 [3]: 1.2 ± 0.1 µM; IC50 [4]: 13.6 ± 2.2 µM; increase in IC50 of α/β1 A49V mutant ([4]; α/β1 A49V versus wild-type α/β1, Z-VKM-amc): greater than a ten-fold increase; IC50 [5]: 15.3 ± 2.2 µM; IC50 ([2]; IC50, α/SalI complex, substrate Suc-LLVY-amc 40 μM, mean ± SD, N = 3): 52 ± 3.5 µM; IC50 [6]: 45.5 ± 2.3 µM; time-dependence of inhibition [7]: time-dependent inhibition; time-dependence of inhibition [8]: time-dependent inhibition; recovery of proteolytic activity after buffer exchange to remove inhibitor [9]: no recovery of proteolytic activity; recovery of proteolytic activity after buffer exchange to remove inhibitor [10]: no recovery of proteolytic activity |
| CC[C@H]1C(=O)N[C@@]2([C@@H](O)[C@@H]3C=CCCC3)C(=O)O[C@@]12C [Salinosporamide B, salinosporamide B] |  |  | 139 ± 27.3 | 7 fold |  |  |
| CC(C)C[C@H](NC(=O)[C@H](Cc1ccccc1)NC(=O)c1cnccn1)B(O)O [Bortezomib, bortezomib, reference compound] |  |  | 42.7 ± 3.4 | 13 fold |  |  |
| C[C@@]12OC(=O)[C@]1([C@@H](O)[C@@H]1C=CCC1)NC(=O)[C@@H]2CCCl [Salinosporamide X7, salinosporamide X7] | 3.6 ± 0.2 | > 250 |  |  |  |  |
| CCC[C@H](O)[C@@]12NC(=O)[C@H](CCCl)[C@]1(C)OC2=O [Salinosporamide X5, salinosporamide X5] | > 250 | > 250 |  |  |  |  |
| B1 |  |  |  |  | binds |  |
| B2 |  |  |  |  | binds |  |
| B3 |  |  |  |  | binds |  |

Source: publication PMC3220761 (ACS chemical biology, 2011)
